What was measured:
Histone deacetylase = experiment: Inhibition of HDAC in human HeLa cell nuclear extract after 30 mins by fluorescence microplate reader; assay type: protein assay
cells = assay type: functional, Hep 3B2; conditions: Homo sapiens, Hep3B, 48 h
MDA-MB-231 = experiment: cells; assay type: functional; conditions: Homo sapiens, MDA-MB-231, 48 h
PC-3 = experiment: cells; assay type: functional; conditions: Homo sapiens, PC-3, 48 h
A549 = experiment: Growth inhibition of human A549 cells after 48 hrs by SRB assay; assay type: functional
Summary of the method: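 A549 cells were grown in RPMI 1640 with 10% FBS and 2 mM glutamine at 37 °C in 5% CO₂, then seeded in medium with 5% FBS. A 24 h TCA-fixed plate gave T₀. Cells were exposed to compound or DMSO for 48 h, fixed with 10% TCA and stained with 0.4% SRB; bound dye was solubilized in 10 mM Tris and read at 515 nm. GI₅₀ was the concentration halving net protein increase. At least three independent experiments.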

Histone deacetylase 1 = Histone deacetylase 1 (Homo sapiens, UniProt Q13547); experiment: Inhibition of human recombinant HDAC1 after 30 mins by fluorometric assay
Histone deacetylase 2 = Histone deacetylase 2 (Homo sapiens, UniProt Q92769); experiment: Inhibition of human recombinant HDAC2 after 30 mins by fluorometric assay
[1] = molecular target: T1, Protein deacetylase HDAC6 (Homo sapiens, UniProt Q9UBN7); experiment: Inhibition of human recombinant HDAC6 after 30 mins by fluorometric assay
T1 sequence (Q9UBN7 whole entry): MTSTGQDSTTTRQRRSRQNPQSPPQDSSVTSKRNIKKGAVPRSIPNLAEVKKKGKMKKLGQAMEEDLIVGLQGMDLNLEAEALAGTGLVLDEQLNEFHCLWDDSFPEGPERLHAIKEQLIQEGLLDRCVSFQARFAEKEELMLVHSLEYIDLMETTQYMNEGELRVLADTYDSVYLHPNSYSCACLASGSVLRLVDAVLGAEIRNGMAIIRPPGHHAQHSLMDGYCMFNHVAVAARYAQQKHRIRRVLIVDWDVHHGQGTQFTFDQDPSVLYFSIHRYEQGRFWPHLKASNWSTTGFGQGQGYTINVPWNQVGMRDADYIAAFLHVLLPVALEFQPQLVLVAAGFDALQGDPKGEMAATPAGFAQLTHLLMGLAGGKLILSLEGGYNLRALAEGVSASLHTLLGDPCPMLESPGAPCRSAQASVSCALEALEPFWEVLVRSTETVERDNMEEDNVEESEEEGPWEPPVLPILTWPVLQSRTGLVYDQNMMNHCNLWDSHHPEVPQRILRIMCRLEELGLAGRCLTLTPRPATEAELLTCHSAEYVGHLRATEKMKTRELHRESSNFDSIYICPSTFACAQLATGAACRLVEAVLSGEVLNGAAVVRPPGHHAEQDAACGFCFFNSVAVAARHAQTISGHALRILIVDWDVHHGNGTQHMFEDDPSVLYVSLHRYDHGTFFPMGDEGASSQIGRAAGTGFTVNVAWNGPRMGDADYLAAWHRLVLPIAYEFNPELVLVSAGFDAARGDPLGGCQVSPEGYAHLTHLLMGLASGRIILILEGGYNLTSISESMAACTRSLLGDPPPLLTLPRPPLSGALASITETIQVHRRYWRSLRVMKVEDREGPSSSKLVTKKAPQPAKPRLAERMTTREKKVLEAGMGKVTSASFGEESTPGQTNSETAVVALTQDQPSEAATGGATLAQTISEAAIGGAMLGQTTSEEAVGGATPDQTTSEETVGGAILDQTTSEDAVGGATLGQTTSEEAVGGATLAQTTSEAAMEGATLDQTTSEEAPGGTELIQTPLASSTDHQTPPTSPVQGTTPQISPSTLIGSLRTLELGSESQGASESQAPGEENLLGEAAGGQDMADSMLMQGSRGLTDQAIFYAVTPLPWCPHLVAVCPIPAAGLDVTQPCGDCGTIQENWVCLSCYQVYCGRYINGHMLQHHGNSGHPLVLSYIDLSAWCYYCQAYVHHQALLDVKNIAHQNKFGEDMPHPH

Homo sapiens = species: Homo sapiens; experiment: Selectivity ratio of IC50 for human HDAC1 to IC50 for human HDAC6

Sequence of Histone deacetylase 2 (Q92769 whole entry): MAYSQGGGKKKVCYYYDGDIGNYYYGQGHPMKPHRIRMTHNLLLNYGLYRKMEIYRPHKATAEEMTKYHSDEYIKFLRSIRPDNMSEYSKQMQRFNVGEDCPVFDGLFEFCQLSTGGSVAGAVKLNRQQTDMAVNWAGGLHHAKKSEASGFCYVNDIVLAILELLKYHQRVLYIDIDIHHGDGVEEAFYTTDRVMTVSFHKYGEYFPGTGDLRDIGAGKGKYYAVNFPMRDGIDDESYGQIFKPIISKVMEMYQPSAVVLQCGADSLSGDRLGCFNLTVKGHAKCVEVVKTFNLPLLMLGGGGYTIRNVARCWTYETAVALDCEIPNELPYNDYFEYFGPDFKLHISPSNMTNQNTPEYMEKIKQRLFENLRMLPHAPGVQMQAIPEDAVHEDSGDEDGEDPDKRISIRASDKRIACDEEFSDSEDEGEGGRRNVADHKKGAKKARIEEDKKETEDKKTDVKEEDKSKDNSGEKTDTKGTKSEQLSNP
Sequence of Histone deacetylase 1 (Q13547 whole entry): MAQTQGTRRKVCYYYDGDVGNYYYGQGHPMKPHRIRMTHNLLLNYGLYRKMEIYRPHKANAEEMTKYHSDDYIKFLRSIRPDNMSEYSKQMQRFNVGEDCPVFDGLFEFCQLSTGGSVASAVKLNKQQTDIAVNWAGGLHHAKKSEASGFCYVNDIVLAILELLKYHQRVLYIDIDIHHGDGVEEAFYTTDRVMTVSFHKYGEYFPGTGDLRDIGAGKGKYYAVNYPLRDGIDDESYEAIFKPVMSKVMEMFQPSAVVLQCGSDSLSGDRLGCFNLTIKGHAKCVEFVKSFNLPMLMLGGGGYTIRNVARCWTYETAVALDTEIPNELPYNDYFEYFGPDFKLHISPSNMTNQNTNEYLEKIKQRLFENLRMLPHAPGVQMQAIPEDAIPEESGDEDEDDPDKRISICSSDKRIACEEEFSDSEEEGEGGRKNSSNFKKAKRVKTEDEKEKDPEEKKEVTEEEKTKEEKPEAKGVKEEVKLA

O=C(/C=C/c1cn(S(=O)(=O)c2ccccc2)c2ccccc12)NO
IC50 (Histone deacetylase): > 1000 nM
GI50 (cells): 8870 nM
GI50 (MDA-MB-231): 8140 nM
GI50 (PC-3): 5770 nM
GI50 (A549; Homo sapiens, A549, 48 h): 7060 nM

COc1ccc(S(=O)(=O)n2ccc3cc(/C=C/C(=O)NO)ccc32)cc1
IC50 (Histone deacetylase): 6.8 nM
GI50 (cells): 550 nM
GI50 (MDA-MB-231): 750 nM
GI50 (PC-3): 800 nM
GI50 (A549; Homo sapiens, A549, 48 h): 1180 nM
IC50 (Histone deacetylase 1): 125 nM
IC50 (Histone deacetylase 2): 362 nM
IC50 [1]: 3.3 nM
Ratio IC50 (Homo sapiens): 40

O=C(/C=C/c1ccc2c(ccn2S(=O)(=O)c2ccc([N+](=O)[O-])cc2)c1)NO
IC50 (Histone deacetylase): 12.6 nM
GI50 (cells): 560 nM
GI50 (MDA-MB-231): 750 nM
GI50 (PC-3): 850 nM
GI50 (A549; Homo sapiens, A549, 48 h): 1210 nM
IC50 (Histone deacetylase 1): 69.9 nM
IC50 (Histone deacetylase 2): 189 nM
IC50 [1]: 18.3 nM

COc1ccc(S(=O)(=O)n2ccc3cc(/C=C/C(=O)NO)ccc32)cc1OC
IC50 (Histone deacetylase): 9.7 nM
GI50 (cells): 360 nM
GI50 (MDA-MB-231): 370 nM
GI50 (PC-3): 930 nM
GI50 (A549; Homo sapiens, A549, 48 h): 560 nM
IC50 (Histone deacetylase 1): 18.1 nM
IC50 (Histone deacetylase 2): 2.3 nM
IC50 [1]: 45.4 nM

O=C(NO)c1ccc2c(ccn2S(=O)(=O)c2ccccc2)c1
IC50 (Histone deacetylase): > 1000 nM
GI50 (cells): > 10000 nM
GI50 (MDA-MB-231): 5680 nM
GI50 (PC-3): 7260 nM
GI50 (A549; Homo sapiens, A549, 48 h): > 10000 nM

O=C(CCc1ccc2c(ccn2S(=O)(=O)c2ccccc2)c1)NO
IC50 (Histone deacetylase): 407.5 nM
GI50 (cells): 2560 nM
GI50 (MDA-MB-231): 2210 nM
GI50 (PC-3): 2070 nM
GI50 (A549; Homo sapiens, A549, 48 h): 4040 nM

O=C(/C=C/c1ccc2c(ccn2S(=O)(=O)c2ccc(F)cc2)c1)NO
IC50 (Histone deacetylase): 16.8 nM
GI50 (cells): 640 nM
GI50 (MDA-MB-231): 660 nM
GI50 (PC-3): 390 nM
GI50 (A549; Homo sapiens, A549, 48 h): 750 nM
IC50 (Histone deacetylase 1): 33.2 nM
IC50 (Histone deacetylase 2): 199 nM
IC50 [1]: 59.2 nM

O=C(/C=C/c1ccc2c(ccn2-c2ccccc2)c1)NO
IC50 (Histone deacetylase): 186.5 nM
GI50 (cells): 1320 nM
GI50 (MDA-MB-231): 1730 nM
GI50 (PC-3): 1540 nM
GI50 (A549; Homo sapiens, A549, 48 h): 2850 nM

O=C(/C=C/c1cccc2c1ccn2S(=O)(=O)c1ccccc1)NO
IC50 (Histone deacetylase): 170.9 nM
GI50 (cells): 4320 nM
GI50 (MDA-MB-231): 4160 nM
GI50 (PC-3): 3670 nM
GI50 (A549; Homo sapiens, A549, 48 h): 6700 nM

O=C(/C=C/c1ccc2c(ccn2C(=O)c2ccccc2)c1)NO
IC50 (Histone deacetylase): 757.6 nM
GI50 (cells): 2400 nM
GI50 (MDA-MB-231): 3180 nM
GI50 (PC-3): 2320 nM
GI50 (A549; Homo sapiens, A549, 48 h): 5800 nM

O=C(CCCCCCC(=O)Nc1ccccc1)NO [VORINOSTAT]
GI50 (A549): 1850 nM

O=C(/C=C/c1ccc2[nH]ccc2c1)NO
IC50 (Histone deacetylase): > 1000 nM
GI50 (cells): 3650 nM
GI50 (MDA-MB-231): 4370 nM
GI50 (PC-3): 4800 nM
GI50 (A549; Homo sapiens, A549, 48 h): 9070 nM

O=C(/C=C/c1cccc2ccn(S(=O)(=O)c3ccccc3)c12)NO
IC50 (Histone deacetylase): > 1000 nM
GI50 (cells): 3820 nM
GI50 (MDA-MB-231): 7710 nM
GI50 (PC-3): 4750 nM
GI50 (A549; Homo sapiens, A549, 48 h): 5500 nM

O=C(/C=C/c1ccc2[nH]cc(S(=O)(=O)c3ccccc3)c2c1)NO
IC50 (Histone deacetylase): 275.2 nM
GI50 (cells): 1270 nM
GI50 (MDA-MB-231): 1250 nM
GI50 (PC-3): 1260 nM
GI50 (A549; Homo sapiens, A549, 48 h): 3330 nM

O=C(/C=C/c1ccc2ccn(S(=O)(=O)c3ccccc3)c2c1)NO
IC50 (Histone deacetylase): 254 nM
GI50 (cells): 2120 nM
GI50 (MDA-MB-231): 2410 nM
GI50 (PC-3): 2400 nM
GI50 (A549; Homo sapiens, A549, 48 h): 5300 nM

O=C(/C=C/c1ccc2c(ccn2Cc2ccccc2)c1)NO
IC50 (Histone deacetylase): 32.1 nM
GI50 (cells): 860 nM
GI50 (MDA-MB-231): 1180 nM
GI50 (PC-3): 1230 nM
GI50 (A549; Homo sapiens, A549, 48 h): 2370 nM
IC50 (Histone deacetylase 1): 71.2 nM
IC50 (Histone deacetylase 2): 381 nM
IC50 [1]: 40.4 nM
